Paper PMC10337234 (Nature chemical biology, 2023)

Key:
[1] = system: AR-FL mRNA; assay: QuantiGene assay for AR-FL mRNA expression in 22Rv1 cells; assay type: cell-based; conditions: Homo sapiens, 22Rv1, 6 h, read-out: IC50 for AR-FL transcript suppression
[2] = system: AR-V7 mRNA; assay: QuantiGene assay for AR-V7 mRNA expression in 22Rv1 cells; assay type: cell-based; conditions: Homo sapiens, 22Rv1, 6 h, read-out: IC50 for AR-V7 transcript suppression
[3] = molecular target: T1, NONO C145 (Homo sapiens, UniProt Q15233); assay type: binding
T1 sequence (Q15233 1-471): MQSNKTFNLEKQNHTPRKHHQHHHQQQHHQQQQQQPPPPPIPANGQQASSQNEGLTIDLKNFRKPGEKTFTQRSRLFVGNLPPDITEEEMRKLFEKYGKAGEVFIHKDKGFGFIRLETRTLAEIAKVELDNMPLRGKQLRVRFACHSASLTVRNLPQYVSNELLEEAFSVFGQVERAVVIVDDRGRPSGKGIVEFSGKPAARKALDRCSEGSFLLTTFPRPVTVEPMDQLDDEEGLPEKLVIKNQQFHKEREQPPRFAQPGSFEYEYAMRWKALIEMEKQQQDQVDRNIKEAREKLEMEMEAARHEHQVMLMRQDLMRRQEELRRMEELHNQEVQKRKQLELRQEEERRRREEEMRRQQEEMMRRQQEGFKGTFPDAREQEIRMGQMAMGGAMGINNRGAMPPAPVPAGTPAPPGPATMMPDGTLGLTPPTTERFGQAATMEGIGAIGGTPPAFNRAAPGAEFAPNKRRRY
Summary of the method: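 HEK293T cells were seeded at 5 × 10^5 overnight and PEI-transfected with FLAG-tagged WT or C145S NONO, or empty vector, for 48 h. Cells were then given test compound or 0.1% DMSO in situ for 2 h, followed by a cysteine-reactive alkyne probe (20 μM, 1 h, 37 °C). Lysates (2 mg ml–1) were click-conjugated to rhodamine/TAMRA-azide and run on SDS-PAGE. The FLAG-NONO band was quantified by in-gel fluorescence. Four independent experiments gave the IC50.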

[4] = molecular target: T1, NONO C145; assay: Cysteine-directed MS-ABPP, engagement of NONO C145 in 22Rv1 cells; assay type: binding; conditions: 1 h
Summary of the method: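 22Rv1 cells were seeded at 2 × 10^6 per 10-cm plate and grown for 48 h. They were treated in situ with 20 μM test compound or DMSO for 1 h, then analysed by cysteine-directed MS-ABPP. Engagement was taken from the DMSO versus compound reactivity ratio, capped at 10 and 0.1. Values are means of three independent experiments, counting cysteines quantified in at least two.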

[5] = molecular target: T2, NONO (Homo sapiens, UniProt Q15233); assay: Immunofluorescence of NONO nuclear foci in 22Rv1 cells; assay type: cell-based; conditions: 20 μM, 1 h to 24 h
T2 sequence (Q15233 1-471): T1 sequence (Q15233 1-471)

[6] = system: 22Rv1 cells; assay: RNA-seq of sgControl 22Rv1 cells; assay type: cell-based, human; conditions: 20 μM, 4 h, log2 (fold change) < −0.5, Padj < 0.01, versus (S)-SKBG-1 or DMSO
[7] = system: 22Rv1 cells; assay: Cell growth inhibition assay; assay type: cell-based, human; conditions: 22Rv1, 6 d, versus (S)-SKBG-1
Summary of the method: (§1)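 Cells were seeded at 5,000 per well for 16 h. They were then given 0.1% DMSO or test compound in 0.1% DMSO (threefold dilutions from 50 μM, eight concentrations) until DMSO controls were confluent: 6 d for 22Rv1, 5 d for MCF7, 4 d for HeLa and HT1080. CellTiterGlo was added for 30 min at room temperature and luminescence read. Signals were normalized to DMSO, with four replicate wells per concentration. EC50 came from a four-parameter variable-slope fit.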

[8] = system: MCF7 cells; assay: Cell growth inhibition assay; assay type: cell-based, human; conditions: MCF7, 5 days, versus (S)-SKBG-1
Summary of the method: as §1

[9] = system: HeLa cells; assay: Cell growth inhibition assay; assay type: cell-based, human; conditions: 4 days, versus (S)-SKBG-1
Summary of the method: as §1

[10] = system: HT1080 cells; assay: Cell growth inhibition assay; assay type: cell-based, human; conditions: HT1080, 4 days, versus (S)-SKBG-1
Summary of the method: as §1

engagement of NONO C145 ([4]; 22Rv1 cells, 20 μM)	Compound	IC50 [1] [µM]	IC50 [2] [µM]	IC50 [3] [µM]	inhibition at 20 µM ([4]; read-out: engagement of NONO C145) [%]	formation of subnuclear foci of NONO [5]	number of transcripts substantially and significantly decreased [6]	cell growth effect [7]	cell growth effect [8]	cell growth effect [9]	cell growth effect [10]
–	COc1ccc(CNC(=O)[C@H]2CN(C(=O)CCl)CCN2S(=O)(=O)c2ccc(OC)cc2)cc1 [(R)-SKBG-1]	2.7 to 5.5	2.7 to 5.5	5.7	> 50	induced the formation of large subnuclear foci of NONO	~ 1,000 transcripts	stereoselective cell growth impairment	stereoselective cell growth impairment	stereoselective cell growth impairment	stereoselective cell growth impairment
not by the inactive controls	COc1ccc(CNC(=O)[C@@H]2CN(C(=O)CCl)CCN2S(=O)(=O)c2ccc(OC)cc2)cc1 [(S)-SKBG-1]	–	–	–	–	–	–	–	–	–	–
